ChEMBL document CHEMBL3259682, “Synthesis, β-haematin inhibition, and in vitro antimalarial testing of isocryptolepine analogues: SAR study of indolo[3,2-c]quinolines with various substituents at C2, C6, and N11” (Bioorg Med Chem, 2014)

Assays:
L6 = assay: Cytotoxicity against rat L6 cells after 70 hrs by Alamar Blue assay; format: functional, cell-based; conditions: L6, 70 h
How it was run: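 Rat skeletal myoblast L6 cells, 4000 per well, in RPMI 1640 with 1% L-glutamine and 10% fetal bovine serum. Eleven 3-fold serial drug dilutions were tested. Alamar Blue was added for a final 2 h. Fluorescence was read at excitation 536 nm and emission 588 nm. IC₅₀ is the mean of two independent assays.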

Plasmodium falciparum [1] = assay: Antimalarial activity against erythrocytic stage of chloroquine-sensitive Plasmodium falciparum NF54 after 48 hrs by [3H]-hypoxanthine incorporation assay; format: functional, organism-based
How it was run: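 ³H-hypoxanthine incorporation against P. falciparum NF54. DMSO stocks at 10 mg/mL were added to cultures in hypoxanthine-free RPMI 1640 with HEPES, NaHCO₃, neomycin and Albumax, using human A⁺ red cells at 2.5% haematocrit and 0.3% parasitaemia. Eleven 3-fold serial dilutions were tested. Incubation was under 4% CO₂/3% O₂/93% N₂. ³H-hypoxanthine was added after 48 h, followed by a further 24 h. Cells were harvested onto glass-fibre filters. IC₅₀ is the mean of two independent assays.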

[2] = Selectivity index, ratio of IC50 for rat L6 cells to IC50 for erythrocytic stage of chloroquine-sensitive Plasmodium falciparum NF54; format: toxicity, cell-based; conditions: read-out: Ratio IC50
How it was run: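 Selectivity index is the L6 cytotoxicity IC₅₀ divided by the NF54 antiplasmodial IC₅₀. Each IC₅₀ is the mean of two independent assays.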

[3] = Binding affinity to haematin assessed as inhibition of beta-haematin formation after 5 to 6 hrs by pyridine-ferrichrome-based method
How it was run: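 Detergent (NP-40) mediated β-haematin formation assay, run manually. Compounds came from 20, 2 and 0.4 mM DMSO stocks, tested at 0–1000 µM final. Haematin was 100 µM final in 0.5 M acetate buffer, pH 4.8. Incubation was 5–6 h at 37 °C. Read-out used the pyridine-ferrichrome method with UV–vis absorbance. IC₅₀ came from sigmoidal dose–response fits.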

Plasmodium falciparum [4] = assay: Antimalarial activity against erythrocytic stage of chloroquine/pyrimethamine-resistant Plasmodium falciparum K1 after 48 hrs by [3H]-hypoxanthine incorporation assay; format: functional, organism-based
How it was run: (§1)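 Chloroquine/pyrimethamine-resistant K1 and drug-susceptible NF54 P. falciparum were grown in hypoxanthine-free RPMI 1640 with HEPES, NaHCO₃, neomycin and Albumax, in human A⁺ erythrocytes at 2.5% haematocrit and 0.3% parasitaemia. DMSO stocks were 10 mg/mL, tested in eleven 3-fold dilutions under 4% CO₂/3% O₂/93% N₂. ³H-hypoxanthine was added at 48 h, then 24 h more before filter harvest. IC₅₀ is the mean of two assays; RI = K1/NF54 IC₅₀.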

[5] = Selectivity index, ratio of IC50 for rat L6 cells to IC50 for chloroquine/pyrimethamine-resistant Plasmodium falciparum K1; format: toxicity, cell-based; conditions: read-out: Ratio IC50
[6] = Resistance index, ratio of IC50 for chloroquine/pyrimethamine-resistant Plasmodium falciparum K1 to IC50 for erythrocytic stage of chloroquine-sensitive Plasmodium falciparum NF54; format: functional; how it was run: as §1

Row | Compound | IC50 (L6) | IC50 (Plasmodium falciparum [1]) | selectivity ratio [2] | IC50 [3] | IC50 (Plasmodium falciparum [4]) | selectivity ratio [5] | Ratio IC50 [6]
1 | Cn1c2ccccc2c2c(NCCCN)nc3ccc(Br)cc3c21 | 0.825 µM | 0.0313 µM | 26.3 | 26.6 µM |  |  | 
2 | Cc1ccc2nc(NCCCN)c3c4ccccc4[nH]c3c2c1 | 0.322 µM | 0.0361 µM | 8.9 | 60.9 µM |  |  | 
3 | CC(CN)CNc1nc2ccc(Cl)cc2c2[nH]c3ccccc3c12 (stereo not drawn) | 1.92 µM | 0.0295 µM | 65 | 12.7 µM | 0.059 µM | 32.5 | 2
4 | CN(C)CCCNc1nc2ccccc2c2c1c1ccccc1n2C | 0.701 µM | 0.0932 µM | 7.5 | > 1000 µM |  |  | 
5 | O=C(NCCCNc1nc2ccc(Br)cc2c2[nH]c3ccccc3c12)Nc1ccccc1 | 1.28 µM | 0.0225 µM | 56.9 | 13.9 µM | 0.0369 µM | 34.7 | 1.6
6 | CN(C)CCCNc1nc2ccccc2c2[nH]c3ccccc3c12 | 0.606 µM | 0.0094 µM | 64.3 | 83.6 µM | 0.0251 µM | 24.1 | 2.66
7 | O=S(=O)(NCCCNc1nc2ccccc2c2[nH]c3ccccc3c12)c1ccccc1 | 0.811 µM | 0.072 µM | 11.3 | 24.2 µM | 0.0929 µM | 8.7 | 1.3
8 | Clc1nc2ccccc2c2[nH]c3ccccc3c12 | 193 µM | 10.2 µM | 18.9 | > 1000 µM |  |  | 
9 | CC(C)(CN)CNc1nc2ccc(Cl)cc2c2[nH]c3ccccc3c12 | 1.84 µM | 0.0255 µM | 72.1 | 20.7 µM | 0.051 µM | 36.1 | 2
10 | c1ccc2c(c1)nc(N1CCCNCC1)c1c3ccccc3[nH]c21 | 4.11 µM | 0.0632 µM | 65 | 171 µM |  |  | 
11 | OCCNc1nc2ccccc2c2[nH]c3ccccc3c12 | 0.891 µM | 0.141 µM | 6.3 | 200 µM |  |  | 
12 | Cn1c2ccccc2c2c(NCC(C)(C)CN)nc3ccc(Br)cc3c21 | 0.576 µM | 0.0583 µM | 9.9 | 41.2 µM |  |  | 
13 | Cc1ccc2nc(NCCCNC(=O)Nc3ccccc3)c3c4ccccc4[nH]c3c2c1 | 0.966 µM | 0.0236 µM | 40.9 | 17.2 µM | 0.0425 µM | 22.7 | 1.8
14 | O=C(NCCCNc1nc2ccccc2c2[nH]c3ccccc3c12)Nc1ccccc1 | 1.15 µM | 0.0024 µM | 480 | 23.9 µM | 0.0537 µM | 21.5 | 22.4
15 | Cn1c2ccccc2c2c(NCCCN)nc3ccccc3c21 | 0.279 µM | 0.0723 µM | 3.9 | 24.2 µM | 0.0854 µM | 3.3 | 1.2
16 | C[C@@H]1CC[C@H]2[C@@H](C)C(=O)O[C@@H]3O[C@@]4(C)CC[C@@H]1[C@]32OO4 [ARTEMISININ] |  | 0.0043 µM |  |  | 0.0028 µM |  | 0.7
17 | c1ccc(CNc2nc3ccccc3c3[nH]c4ccccc4c23)cc1 | 2.93 µM | 0.0186 µM | 158 | 30.6 µM |  |  | 
18 | COc1ccc2nc(NCCCN)c3c4ccccc4n(C)c3c2c1 | 0.138 µM | 0.0329 µM | 4.2 | 56.9 µM |  |  | 
19 | O=C(NCCCNc1nc2cccc(Br)c2c2[nH]c3ccccc3c12)Nc1ccccc1 | 3.62 µM | 0.289 µM | 12.6 | 22 µM |  |  | 
20 | NCCCNc1nc2ccccc2c2[nH]c3ccccc3c12 | 0.627 µM | 0.0137 µM | 45.8 | 116 µM | 0.0827 µM | 7.6 | 6
21 | CS(=O)(=O)NCCCNc1nc2ccccc2c2[nH]c3ccccc3c12 | 1.06 µM | 0.0543 µM | 19.6 | 118 µM |  |  | 
22 | CN(C)CCCNc1nc2ccc(Br)cc2c2c1c1ccccc1n2C | 0.457 µM | 0.0486 µM | 9.4 | 39.9 µM |  |  | 
23 | Cn1c2ccccc2c2c(NCCCN)nc3ccc(Cl)cc3c21 | 0.62 µM | 0.0354 µM | 17.5 | 28 µM |  |  | 

Row | Compound | IC50 (L6) | IC50 (Plasmodium falciparum [1]) | selectivity ratio [2] | IC50 [3] | IC50 (Plasmodium falciparum [4]) | selectivity ratio [5] | Ratio IC50 [6]
24 | CCN(CC)Cc1cc(Nc2ccnc3cc(Cl)ccc23)ccc1O |  |  |  | 11 µM |  |  | 
25 | CC(CNC(=O)Nc1ccccc1)CNc1nc2ccc(Cl)cc2c2[nH]c3ccccc3c12 (stereo not drawn) | 4.11 µM | 0.0109 µM | 377 | 14.6 µM | 0.0175 µM | 235 | 1.6
26 | OCCCNc1nc2ccccc2c2[nH]c3ccccc3c12 | 0.717 µM | 0.227 µM | 3.2 | 287 µM |  |  | 
27 | NCCCCCCNc1nc2ccccc2c2[nH]c3ccccc3c12 | 1.18 µM | 0.015 µM | 78.8 | 49.6 µM | 0.0902 µM | 13.1 | 6
28 | O=C(NCCCNc1nc2ccc(F)cc2c2[nH]c3ccccc3c12)Nc1ccccc1 | 1.5 µM | 0.0257 µM | 58.5 | 22.7 µM | 0.0492 µM | 30.6 | 1.9
29 | COc1ccc2nc(NCCCNC(=O)Nc3ccccc3)c3c4ccccc4[nH]c3c2c1 | 1.52 µM | 0.0171 µM | 88.8 | 14.8 µM | 0.0196 µM | 77.4 | 1.1
30 | O=C(NCCCNc1nc2ccc([N+](=O)[O-])cc2c2[nH]c3ccccc3c12)Nc1ccccc1 | 4.64 µM | 0.0242 µM | 192 | 15.2 µM |  |  | 
31 | COc1ccc(Nc2nc3ccccc3c3[nH]c4ccccc4c23)c(OC)c1 | 15.2 µM | 0.317 µM | 48 | 44.1 µM |  |  | 
32 | NCCCNc1nc2ccc(F)cc2c2[nH]c3ccccc3c12 | 0.639 µM | 0.013 µM | 49.1 | 14.3 µM |  |  | 
33 | NCCCCNc1nc2ccccc2c2[nH]c3ccccc3c12 | 0.739 µM | 0.0361 µM | 20.5 | 62 µM |  |  | 
34 | Cn1c2ccccc2c2c(NCCCN)nc3ccc(F)cc3c21 | 0.292 µM | 0.0527 µM | 5.5 | 25.8 µM |  |  | 
35 | Cn1c2ccccc2c2c(Cl)nc3ccccc3c21 | 17.3 µM | 7.39 µM | 2.3 | > 1000 µM |  |  | 
36 | Cn1cc2c3ccccc3nc-2c2ccccc21 [ISOCRYPTOLEPINE] |  |  |  |  |  | 1.5 | 
37 | Cc1ccc2nc(NCCCN)c3c4ccccc4n(C)c3c2c1 | 0.192 µM | 0.0314 µM | 6.1 | 29.5 µM |  |  | 
38 | CN(C)CCCNc1nc2ccc(Cl)cc2c2c1c1ccccc1n2C | 0.313 µM | 0.0409 µM | 7.7 | 25.9 µM |  |  | 
39 | c1ccc2c(c1)nc(NCC1CCCO1)c1c3ccccc3[nH]c21 (stereo not drawn) | 2.05 µM | 0.113 µM | 18.1 | 148 µM |  |  | 
40 | CCN(CC)C(=O)NCCCNc1nc2ccccc2c2[nH]c3ccccc3c12 | 3.57 µM | 0.0411 µM | 86.8 | 39.2 µM |  |  | 
41 | Cn1c2ccccc2c2c(NCCCNC(=O)Nc3ccccc3)nc3ccccc3c21 | 0.108 µM | 0.0073 µM | 14.8 | 22.7 µM |  |  | 
42 | NCCCNc1nc2ccc(Br)cc2c2[nH]c3ccccc3c12 | 0.891 µM | 0.0081 µM | 110 | 19.4 µM |  |  | 
43 | Cn1c2ccccc2c2c(NCC(C)(C)CN)nc3ccc(Cl)cc3c21 | 0.425 µM | 0.0954 µM | 4.5 | 38.4 µM |  |  | 
44 | Cn1c2ccccc2c2c(NCC(C)(C)CN)nc3ccccc3c21 | 0.259 µM | 0.274 µM | 0.9 | 1000 µM |  |  | 
45 | NCCCN1CCN(CCCNc2nc3ccccc3c3[nH]c4ccccc4c23)CC1 | 1.78 µM | 0.0264 µM | 67.3 | 62.4 µM |  |  | 
46 | CCN(CC)CCCC(C)Nc1ccnc2cc(Cl)ccc12 (stereo not drawn) [CHLOROQUINE] |  |  |  | 30 µM |  |  | 
